From ChEMBL document CHEMBL1268987, “Identification of 2-oxo-N-(phenylmethyl)-4-imidazolidinecarboxamide antagonists of the P2X(7) receptor” (Bioorg Med Chem Lett, 2010)
Converted amounts (≈) assume the structure as drawn. The source made the active and inactive calls. The calls are words filed in the database; no cut-off is given here.

Assays:
P2X purinoceptor 7 [1] = target: T1, P2X purinoceptor 7 (Homo sapiens, UniProt Q99572); assay: Antagonist activity at human recombinant P2X7 receptor expressed in HEK293 cells by ethidium accumulation assay; format: functional, cell-based
T1 sequence (Q99572 whole entry): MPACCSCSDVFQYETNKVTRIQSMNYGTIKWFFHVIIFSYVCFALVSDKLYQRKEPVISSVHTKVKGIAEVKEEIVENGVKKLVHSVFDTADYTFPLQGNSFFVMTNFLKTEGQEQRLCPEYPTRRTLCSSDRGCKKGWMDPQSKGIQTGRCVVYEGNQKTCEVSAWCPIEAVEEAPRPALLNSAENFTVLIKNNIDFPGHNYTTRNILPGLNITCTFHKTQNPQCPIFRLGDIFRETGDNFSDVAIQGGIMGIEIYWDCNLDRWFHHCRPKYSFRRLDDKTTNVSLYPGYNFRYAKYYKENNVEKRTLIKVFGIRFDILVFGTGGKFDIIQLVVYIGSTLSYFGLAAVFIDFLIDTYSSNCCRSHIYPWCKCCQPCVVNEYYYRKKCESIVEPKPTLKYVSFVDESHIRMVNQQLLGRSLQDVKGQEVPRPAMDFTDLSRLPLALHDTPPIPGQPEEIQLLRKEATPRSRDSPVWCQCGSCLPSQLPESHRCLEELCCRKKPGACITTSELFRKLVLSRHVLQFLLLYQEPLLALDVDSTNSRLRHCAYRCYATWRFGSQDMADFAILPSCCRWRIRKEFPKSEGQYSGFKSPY
Method in brief: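 Ethidium accumulation read-out: ATP activation of the receptor opens a large pore, and uptake of ethidium bromide dye into the cells is measured by fluorescence.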

MDCK = assay: Efflux ratio of permeability from apical to basolateral side over basolateral to apical side in MDCK cells expressing MDR; format: ADME, cell-based, Canis lupus familiaris; conditions: dog
[2] = (§1) Clearance in rat blood at 1 mg/kg, iv; format: ADME, organism-based; set-up: dose 1 mg/kg, route intravenous; conditions: blood
Method in brief: (§2)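 Rat blood clearance was determined after a single iv infusion at 1 mg/kg.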

[3] = Half life in rat blood at 1 mg/kg, iv; format: ADME, organism-based; set-up: dose 1 mg/kg, route intravenous
[4] = Half life in rat at 3 mg/kg, po; format: ADME, organism-based; set-up: dose 3 mg/kg, route oral; conditions: in vivo
[5] = Cmax in rat at 3 mg/kg, po; format: ADME, organism-based; set-up: dose 3 mg/kg, route oral; conditions: in vivo
[6] = Clearance in rat at 3 mg/kg, po; format: ADME, organism-based; set-up: dose 3 mg/kg, route oral; conditions: in vivo
P2X purinoceptor 7 [7] = target: T2, P2X purinoceptor 7 (Rattus norvegicus, UniProt Q64663); assay: Antagonist activity at rat recombinant P2X7 receptor; format: functional
T2 sequence (Q64663 whole entry): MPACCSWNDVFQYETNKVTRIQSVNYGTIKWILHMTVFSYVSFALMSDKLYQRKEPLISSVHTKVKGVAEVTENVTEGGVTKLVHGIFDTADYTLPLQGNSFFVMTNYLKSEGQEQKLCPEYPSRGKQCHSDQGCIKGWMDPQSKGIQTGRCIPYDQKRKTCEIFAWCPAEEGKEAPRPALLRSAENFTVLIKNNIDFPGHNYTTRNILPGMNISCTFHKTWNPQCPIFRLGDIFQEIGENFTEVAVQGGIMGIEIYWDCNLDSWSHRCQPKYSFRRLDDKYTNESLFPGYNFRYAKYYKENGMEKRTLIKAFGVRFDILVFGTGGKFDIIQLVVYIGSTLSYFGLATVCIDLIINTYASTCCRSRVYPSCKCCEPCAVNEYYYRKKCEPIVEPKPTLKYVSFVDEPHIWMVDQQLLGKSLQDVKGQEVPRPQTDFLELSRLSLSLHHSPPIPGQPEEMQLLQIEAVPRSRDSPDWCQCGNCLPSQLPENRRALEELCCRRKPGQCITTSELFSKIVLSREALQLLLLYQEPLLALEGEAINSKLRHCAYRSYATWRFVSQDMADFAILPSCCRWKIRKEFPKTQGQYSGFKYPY

[8] = Lipophilicity, log D of the compound at pH 7.4; format: physicochemical; conditions: buffer
[9] = Drug level in rat chronic joint pain model blood at 20 mg/kg, po after 1 hr; format: ADME, organism-based; set-up: dose 20 mg/kg, route oral; conditions: read-out: Drug uptake
Method in brief: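 In the rat chronic joint pain model, blood concentrations were measured 1.0 h after a 20 mg/kg oral dose.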

Rattus norvegicus [10] = assay: Reversal of FCA-induced hypersensitivity in rat chronic joint pain model at 20 mg/kg, po after 1 to 6 hrs; format: functional, organism-based; set-up: dose 20 mg/kg
Method in brief: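 Chronic joint pain model in rat. Hypersensitivity was induced by intra-articular FCA, and oral dosing at 20 mg/kg began 13 days post FCA. Response was assessed at 1, 3 and 6 h post-dose. Celecoxib at 30 mg/kg po served as comparator.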

[11] = Ratio of drug level in brain to plasma in rat chronic joint pain model at 20 mg/kg, po after 1 hr; format: ADME, organism-based; set-up: dose 20 mg/kg, route oral; conditions: brain and plasma, read-out: BBR
[12] = Half life in monkey at 1 mg/kg, iv and 3 mg/kg, po; format: ADME, organism-based, Macaca mulatta; conditions: rhesus monkey, in vivo
Method in brief: (§3)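 Cross-species pharmacokinetics (rat, dog, monkey), n = 3 per species. Parameters were derived from 1 mg/kg iv or 3 mg/kg po profiles: blood clearance, Vss, half-life and oral bioavailability.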

[13] = Protein binding in rat plasma; format: ADME, cell-free; conditions: read-out: PPB (converted)
[14] = Oral bioavailability in rat at 1 mg/kg, iv and 3 mg/kg, po; format: ADME, organism-based; conditions: in vivo; method in brief: as §3
[15] = Clearance in rat blood at 1 mg/kg, iv and 3 mg/kg, po; format: ADME, organism-based; method in brief: as §3
[16] = Half life in rat at 1 mg/kg, iv and 3 mg/kg, po; format: ADME, organism-based; conditions: in vivo; method in brief: as §3
[17] = Solubility of the compound in FeSSIF; format: physicochemical
[18] = Oral bioavailability in dog at 1 mg/kg, iv and 3 mg/kg, po; format: ADME, organism-based, Canis lupus familiaris; conditions: in vivo; method in brief: as §3
[19] = Volume of distribution at steady state in rat at 1 mg/kg, iv and 3 mg/kg, po; format: ADME, organism-based; conditions: in vivo, read-out: Vdss; method in brief: as §3
[20] = Volume of distribution at steady state in dog at 1 mg/kg, iv and 3 mg/kg, po; format: ADME, organism-based, Canis lupus familiaris; conditions: in vivo, read-out: Vdss; method in brief: as §3
[21] = Oral bioavailability in monkey at 1 mg/kg, iv and 3 mg/kg, po; format: ADME, organism-based, Macaca mulatta; conditions: rhesus monkey, in vivo; method in brief: as §3
[22] = Volume of distribution at steady state in monkey at 1 mg/kg, iv and 3 mg/kg, po; format: ADME, organism-based, Macaca mulatta; conditions: rhesus monkey, in vivo, read-out: Vdss; method in brief: as §3
[23] = Half life in dog at 1 mg/kg, iv and 3 mg/kg, po; format: ADME, organism-based, Canis lupus familiaris; conditions: in vivo; method in brief: as §3
[24] = Clearance in dog blood at 1 mg/kg, iv and 3 mg/kg, po; format: ADME, organism-based, Canis lupus familiaris; method in brief: as §3
[25] = Clearance in monkey blood at 1 mg/kg, iv and 3 mg/kg, po; format: ADME, organism-based, Macaca mulatta; conditions: rhesus monkey; method in brief: as §3
Rattus norvegicus [26] = assay: as §1; format: ADME, organism-based; set-up: dose 1 mg/kg, route intravenous; conditions: in vivo; method in brief: as §2
[27] = Metabolic stability in rat liver microsomes assessed as intrinsic clearance measured per gram of tissue; format: ADME, Microsome

## CN1C(=O)C(F)(F)C[C@H]1C(=O)NCc1cccc(C(F)(F)F)c1Cl
P2X purinoceptor 7 [1]
  IC50: 3.98 nM

## CN1C(=O)NC[C@H]1C(=O)NCc1cccc(Cl)c1Cl
P2X purinoceptor 7 [1]
  IC50: 25.1 nM

## CN1C(=O)OC[C@H]1C(=O)NCc1cccc(C(F)(F)F)c1Cl
P2X purinoceptor 7 [1]
  IC50: 15.8 nM

## Cc1cc(N2C[C@@H](C(=O)NCc3cccc(C(F)(F)F)c3Cl)N(C)C2=O)ccn1
P2X purinoceptor 7 [1]
  IC50: 10 nM
MDCK
  Ratio: 1.9

## CN1C(=O)N(c2cn(C)cn2)C[C@H]1C(=O)NCc1cccc(C(F)(F)F)c1Cl
P2X purinoceptor 7 [1]
  IC50: 2.51 nM

## CN1C[C@@H](C(=O)NCc2cccc(Cl)c2Cl)N(C)C1=O
P2X purinoceptor 7 [1]
  IC50: 10 nM
[2]
  clearance: 49 mL/min/kg
[3]
  half-life: 0.4 h

## Cc1ncccc1N1C[C@@H](C(=O)NCc2cccc(C(F)(F)F)c2Cl)N(C)C1=O
P2X purinoceptor 7 [1]
  IC50: 5.01 nM
MDCK
  Ratio: 4.4

## CN1CCC(N2C[C@@H](C(=O)NCc3cccc(C(F)(F)F)c3Cl)N(C)C2=O)CC1
P2X purinoceptor 7 [1]
  IC50: 31.6 nM
MDCK
  Ratio: 3.2

## Cc1ncccc1N1C[C@@H](C(=O)NCc2ccc(Cl)cc2Cl)N(C)C1=O
[4]
  half-life: 2.3 h
[5]
  Cmax: 1070 ng/mL
[6]
  CL/F: 17 mL/min/kg
P2X purinoceptor 7 [1]
  IC50: 10 nM
P2X purinoceptor 7 [7]
  IC50: 63.1 nM
[8]
  logD: 2.2
MDCK
  Ratio: 4.9
[9]
  concentration at 1 h: 16.8 µM
Rattus norvegicus [10]
  Activity: inactive
[11]
  Kp at 1 h: < 0.1

## Cc1cccc(N2C[C@@H](C(=O)NCc3cccc(C(F)(F)F)c3Cl)N(C)C2=O)n1
P2X purinoceptor 7 [1]
  IC50: 79.4 nM

## CN1C(=O)NC[C@H]1C(=O)NCc1ccc(Cl)cc1Cl
[12]
  half-life: 2.9 h
[13]
  fraction unbound: 0.35
[14]
  bioavailability: 100%
[15]
  clearance: 6 mL/min/kg
P2X purinoceptor 7 [1]
  IC50: 10 nM
[16]
  half-life: 2.8 h
[17]
  solubility: 780 µg/mL (≈ 2580 µM)
[18]
  bioavailability: 100%
[19]
  Vd: 1.3 L/kg
[2]
  clearance: 6 mL/min/kg
[20]
  Vd: 0.8 L/kg
[21]
  bioavailability: 99%
[3]
  half-life: 2.8 h
[22]
  Vd: 1.2 L/kg
[9]
  concentration at 1 h: 56.4 µM
[23]
  half-life: 5.7 h
[24]
  clearance: 2 mL/min/kg
Rattus norvegicus [10]
  Activity: Active
[25]
  clearance: 7 mL/min/kg
[11]
  Kp at 1 h: 0.3

## CN1C(=O)COC[C@H]1C(=O)NCc1cccc(C(F)(F)F)c1Cl
P2X purinoceptor 7 [1]
  IC50: 3.98 nM

## CN1C(=O)NC[C@H]1C(=O)NCc1cccc(C(F)(F)F)c1Cl
P2X purinoceptor 7 [1]
  IC50: 3.98 nM
MDCK
  Ratio: 2.1

## CN1C(=O)N(CCN2CCOCC2)C[C@H]1C(=O)NCc1cccc(C(F)(F)F)c1Cl
P2X purinoceptor 7 [1]
  IC50: 25.1 nM
MDCK
  Ratio: 11.9

## CN1C(=O)C(C)(C)C[C@H]1C(=O)NCc1cccc(C(F)(F)F)c1Cl
P2X purinoceptor 7 [1]
  IC50: 25.1 nM

## CN1C(=O)N(c2nccn2C)C[C@H]1C(=O)NCc1cccc(C(F)(F)F)c1Cl
P2X purinoceptor 7 [1]
  IC50: 3.98 nM
MDCK
  Ratio: 5.3

## CN1C(=O)CC[C@H]1C(=O)NCc1cccc(C(F)(F)F)c1Cl [GSK1482160]
[12]
  half-life: 0.9 h
[15]
  clearance: 9 mL/min/kg
[16]
  half-life: 1.5 h
P2X purinoceptor 7 [7]
  IC50: 251 nM
[18]
  bioavailability: 69%
[19]
  Vd: 1 L/kg
[20]
  Vd: 0.9 L/kg
[21]
  bioavailability: 57%
[22]
  Vd: 1.1 L/kg
[23]
  half-life: 0.7 h
[24]
  clearance: 14 mL/min/kg
[25]
  clearance: 17 mL/min/kg

## CN1C[C@@H](C(=O)NCc2ccc(Cl)cc2Cl)N(C)C1=O
P2X purinoceptor 7 [1]
  IC50: 2 nM
Rattus norvegicus [26]
  clearance: 30 mL/min/kg
[3]
  half-life: 0.6 h
[27]
  CLint scaled: < 0.5 mL/min/g
